{"source": "ChEMBL document CHEMBL4422632", "about": "“Design of Novel Inhibitors of Human Thymidine Phosphorylase: Synthesis, Enzyme Inhibition, in Vitro Toxicity, and Impact on Human Glioblastoma Cancer” (J Med Chem, 2019)", "key": {"[1]": {"assay": "Toxicity in nude BALB/c mouse xenografted with human U87MG cells assessed as reduction in body weight at 50 mg/kg, […]", "format": "organism-based", "settings": "in vivo, ip, 120 h"}, "[2]": {"assay": "Cytotoxicity against mouse RAW264.7 cells assessed as cell viability at 500 uM after 72 hrs by MTT assay relative to control", "format": "cell-based", "settings": "read-out: Activity", "how_it_was_run": "(§1)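 Cells kept in DMEM with 10% heat-inactivated FBS, 1% penicillin-streptomycin and 0.1% fungizone at 37 °C, 5% CO₂. U-87 MG seeded at 2 x 10^3 cells/well, RAW 264.7 at 5 x 10^2, adhered 24 h, then exposed 72 h. MTT: 1 mg/mL for 3 h, formazan in DMSO, A595. NRU: 25 μg/mL dye, 3 h, ethanol:acetic acid:water desorb. Untreated wells = 100%; three to five independent experiments in triplicate.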"}, "[3]": {"assay": "Cytotoxicity against human HaCaT cells assessed as cell viability at 1000 uM after 72 hrs by neutral red uptake-based assay relative to control", "settings": "read-out: Activity", "how_it_was_run": "(§2)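 Cells grown in DMEM with 10% FBS at 37 °C, 5% CO₂; seeded 2 x 10³ cells/well, adhered 24 h, then exposed 72 h. MTT: 1 mg/mL for 3 h, formazan in DMSO, absorbance 595 nm. NRU: neutral red 25 µg/mL in serum-free medium for 3 h, desorbed in ethanol:acetic acid:water. Viability as % of untreated control; mean ± SEM of three to five independent experiments in triplicate.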"}, "[4]": {"assay": "Cytotoxicity against African green monkey Vero cells assessed as cell viability at 250 uM after 72 hrs by MTT assay relative to control", "format": "cell-based", "settings": "chlorocebus sabaeus, read-out: Activity", "how_it_was_run": "as §2"}, "[5]": {"assay": "Cytotoxicity against human U87MG cells assessed as cell viability at 100 uM after 72 hrs by neutral red uptake-based assay relative to control", "design": "species or system U-87MG ATCC", "settings": "read-out: Activity", "how_it_was_run": "as §2"}, "[6]": {"assay": "Intrinsic clearance in human liver S9 fraction at 2 uM up to 30 mins in presence of NADPH by HPLC-MS/MS analysis", "format": "ADME, subcellular", "settings": "read-out: CLH"}, "[7]": {"assay": "Cytotoxicity against human U87MG cells assessed as cell viability at 25 uM after 72 hrs by MTT assay relative to control", "format": "cell-based, U-87MG ATCC", "settings": "read-out: Activity", "how_it_was_run": "as §1"}, "[8]": {"assay": "Cytotoxicity against human HepG2 cells assessed as cell viability at 500 uM after 72 hrs by neutral red uptake-based assay relative to control", "settings": "read-out: Activity", "how_it_was_run": "as §2"}, "[9]": {"assay": "Cytotoxicity against mouse RAW264.7 cells assessed as cell viability at 100 uM after 72 hrs by MTT assay relative to control", "format": "cell-based", "settings": "read-out: Activity", "how_it_was_run": "as §1"}, "[10]": {"assay": "Cytotoxicity against mouse RAW264.7 cells assessed as cell viability at 500 uM after 72 hrs by neutral red uptake-based assay relative to control", "settings": "read-out: Activity", "how_it_was_run": "as §1"}, "[11]": {"assay": "Cytotoxicity against human HepG2 cells assessed as cell viability at 100 uM after 72 hrs by MTT assay relative to control", "format": "cell-based", "settings": "read-out: Activity", "how_it_was_run": "as §2"}, "[12]": {"assay": "AUCt in CF1 mouse at 50 mg/kg, ip by non-compartmental analysis", "format": "ADME, organism-based", "settings": "in vivo", "how_it_was_run": "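Male CF1 mice received a single ip injection of 50 mg/kg in 0.9% saline; 3 animals per time point, killed 0.03, 0.08, 0.25, 0.5, 1 and 2 h after dosing; blood collected in heparin tubes.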"}, "U-87 MG [13]": {"tested_on": "U-87 MG", "assay": "In-vivo inhibition of cell proliferation in human U87MG cells xenografted in BALB/c nude mouse at 50 mg/kg, ip after 14 days by Ki-67b-staining based assay", "format": "functional, organism-based", "settings": "U-87MG ATCC", "how_it_was_run": "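Male BALB/c nude mice implanted subcutaneously with 5 x 10⁵ U-87 MG cells in the right flank. Treated IP at 50 mg/kg/day for 14 days, with saline controls, starting once tumors reached about 50 mm³. Tumors fixed in formaldehyde and cut at 3 µm. Citrate pH 6 antigen retrieval.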"}, "[14]": {"assay": "Cytotoxicity against human HepG2 cells assessed as cell viability at 1000 uM after 72 hrs by neutral red uptake-based assay relative to control", "settings": "read-out: Activity", "how_it_was_run": "as §2"}, "[15]": {"assay": "Elimination rate constant in CF1 mouse at 50 mg/kg, ip by non-compartmental analysis", "format": "ADME, organism-based", "settings": "in vivo"}, "[16]": {"assay": "AUCM (0 to infinity) in CF1 mouse at 50 mg/kg, ip by non-compartmental analysis", "format": "ADME, organism-based", "settings": "in vivo"}, "[17]": {"assay": "Cytotoxicity against mouse RAW264.7 cells assessed as cell viability at 50 uM after 72 hrs by MTT assay relative to control", "format": "cell-based", "settings": "read-out: Activity", "how_it_was_run": "as §1"}, "[18]": {"assay": "Cytotoxicity against human HaCaT cells assessed as cell viability at 250 uM after 72 hrs by MTT assay relative to control", "format": "cell-based", "settings": "read-out: Activity", "how_it_was_run": "as §2"}, "[19]": {"assay": "Cytotoxicity against African green monkey Vero cells assessed as cell viability at 250 uM after 72 hrs by neutral red uptake-based assay relative to control", "settings": "chlorocebus sabaeus, read-out: Activity", "how_it_was_run": "as §2"}, "Cytochrome P450 3A4": {"target": "Cytochrome P450 3A4 (Homo sapiens, UniProt P08684)", "sequence (P08684 whole entry)": "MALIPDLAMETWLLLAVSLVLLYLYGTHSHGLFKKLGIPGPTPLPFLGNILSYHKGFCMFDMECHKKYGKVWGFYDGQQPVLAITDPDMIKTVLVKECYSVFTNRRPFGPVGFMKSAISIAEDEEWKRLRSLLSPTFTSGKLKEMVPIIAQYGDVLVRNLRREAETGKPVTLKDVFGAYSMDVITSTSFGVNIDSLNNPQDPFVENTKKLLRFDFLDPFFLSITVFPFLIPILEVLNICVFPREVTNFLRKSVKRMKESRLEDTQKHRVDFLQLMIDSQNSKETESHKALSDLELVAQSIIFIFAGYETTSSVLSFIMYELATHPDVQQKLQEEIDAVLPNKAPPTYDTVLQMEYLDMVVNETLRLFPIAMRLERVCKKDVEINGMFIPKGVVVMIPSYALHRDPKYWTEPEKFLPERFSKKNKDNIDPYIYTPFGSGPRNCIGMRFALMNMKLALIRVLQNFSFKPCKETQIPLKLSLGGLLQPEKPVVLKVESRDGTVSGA", "assay": "Inhibition of CYP3A4 in human liver microsomes by HPLC-MS/MS analysis", "format": "ADME"}, "[20]": {"assay": "Cytotoxicity against mouse RAW264.7 cells assessed as cell viability at 250 uM after 72 hrs by neutral red uptake-based assay relative to control", "settings": "read-out: Activity", "how_it_was_run": "as §1"}, "[21]": {"assay": "Cytotoxicity against mouse RAW264.7 cells assessed as cell viability at 1000 uM after 72 hrs by MTT assay relative to control", "format": "cell-based", "settings": "read-out: Activity", "how_it_was_run": "as §1"}, "[22]": {"assay": "Cytotoxicity against human HaCaT cells assessed as cell viability at 100 uM after 72 hrs by neutral red uptake-based assay relative to control", "settings": "read-out: Activity", "how_it_was_run": "as §2"}, "[23]": {"assay": "Cytotoxicity against human HepG2 cells assessed as cell viability at 25 uM after 72 hrs by MTT assay relative to control", "format": "cell-based", "settings": "read-out: Activity", "how_it_was_run": "as §2"}, "[24]": {"assay": "Cytotoxicity against human HepG2 cells assessed as cell viability at 250 uM after 72 hrs by MTT assay relative to control", "format": "cell-based", "settings": "read-out: Activity", "how_it_was_run": "as §2"}, "U-87 MG [25]": {"tested_on": "U-87 MG", "assay": "Anti-angiogenic activity in tumor of human U87MG cells xenografted in nude BALB/c mouse assessed as reduction in number of blood vessels at 50 mg/kg, ip administered for 14 days by hematoxylin and eosin-staining based light microscopy", "format": "functional, organism-based", "settings": "U-87MG ATCC", "how_it_was_run": "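U-87 MG flank xenografts (5 x 10⁵ cells) in male nude mice; ip treatment daily from about 50 mm³ for 14 days, with temozolomide at 50 mg/kg/day in the co-treatment arm. Vessel density counted on HE-stained 3 µm sections by hot-spot method, mean of four fields per tumor at x200, avoiding gross haemorrhage. One-way ANOVA/Dunnett.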"}, "[26]": {"assay": "Cytotoxicity against human HaCaT cells assessed as cell viability at 100 uM after 72 hrs by MTT assay relative to control", "format": "cell-based", "settings": "read-out: Activity", "how_it_was_run": "as §2"}, "[27]": {"assay": "Toxicity in nude BALB/c mouse xenografted with human U87MG cells assessed as reduction in body weight at 50 mg/kg, […] co-treated with temozolamide", "format": "organism-based", "settings": "in vivo, ip, 120 h"}, "[28]": {"assay": "Cytotoxicity against human U87MG cells assessed as cell viability at 25 uM after 72 hrs by neutral red uptake-based assay relative to control", "design": "species or system U-87MG ATCC", "settings": "read-out: Activity", "how_it_was_run": "as §1"}, "[29]": {"assay": "AUMCt in CF1 mouse at 50 mg/kg, ip by non-compartmental analysis", "format": "ADME, organism-based", "settings": "in vivo", "how_it_was_run": "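Male CF1 mice, single ip 50 mg/kg in 0.9% saline, 3 animals per time point sampled 0.03–2 h; heparinized blood. AUMC0→t computed by trapezoidal rule to last point (2 h); non-compartmental analysis.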"}, "[30]": {"assay": "Cytotoxicity against African green monkey Vero cells assessed as cell viability at 500 uM after 72 hrs by MTT assay relative to control", "format": "cell-based", "settings": "chlorocebus sabaeus, read-out: Activity", "how_it_was_run": "as §2"}, "[31]": {"assay": "Cytotoxicity against human HaCaT cells assessed as cell viability at 25 uM after 72 hrs by MTT assay relative to control", "format": "cell-based", "settings": "read-out: Activity", "how_it_was_run": "as §2"}}, "note": "The source made the active and inactive calls. The rule behind the calls is not given here."}
{"smiles": "O=c1[nH]c(CNC(CO)CO)c(I)c(=O)[nH]1", "values": [{"measurement": "Activity", "setting": "[1]", "value": "Non-Toxic"}, {"measurement": "viability at 72 h, 500 µM", "setting": "[2]", "value": 91, "unit": "%"}, {"measurement": "viability at 72 h, 1000 µM", "setting": "[3]", "value": 75, "unit": "%"}, {"measurement": "viability at 72 h, 250 µM", "setting": "[4]", "value": 95, "unit": "%"}, {"measurement": "viability at 72 h, 100 µM", "setting": "[5]", "value": 104, "unit": "%"}, {"measurement": "CLint scaled at 2 µM", "setting": "[6]", "value": 0.78, "unit": "L/h/kg"}, {"measurement": "viability at 72 h, 25 µM", "setting": "[7]", "value": 101, "unit": "%"}, {"measurement": "viability at 72 h, 500 µM", "setting": "[8]", "value": 96, "unit": "%"}, {"measurement": "viability at 72 h, 100 µM", "setting": "[9]", "value": 99, "unit": "%"}, {"measurement": "viability at 72 h, 500 µM", "setting": "[10]", "value": 82, "unit": "%"}, {"measurement": "viability at 72 h, 100 µM", "setting": "[11]", "value": 100, "unit": "%"}, {"measurement": "AUC(0-t)", "setting": "[12]", "value": 16.9, "unit": "µg·h/mL"}, {"measurement": "inhibition", "setting": "U-87 MG [13]", "value": "inactive"}, {"measurement": "viability at 72 h, 1000 µM", "setting": "[14]", "value": 81, "unit": "%"}, {"measurement": "k el", "setting": "[15]", "value": 0.000383, "unit": "s⁻¹"}, {"measurement": "AUMC", "setting": "[16]", "value": 7.6, "unit": "µg·h²/mL"}, {"measurement": "viability at 72 h, 50 µM", "setting": "[17]", "value": 99, "unit": "%"}, {"measurement": "viability at 72 h, 250 µM", "setting": "[18]", "value": 96, "unit": "%"}, {"measurement": "viability at 72 h, 250 µM", "setting": "[19]", "value": 103, "unit": "%"}, {"measurement": "IC50", "setting": "Cytochrome P450 3A4", "value": "> 100", "unit": "µM"}, {"measurement": "viability at 72 h, 250 µM", "setting": "[20]", "value": 85, "unit": "%"}, {"measurement": "viability at 72 h, 1000 µM", "setting": "[21]", "value": 72, "unit": "%"}, {"measurement": "viability at 72 h, 100 µM", "setting": "[22]", "value": 104, "unit": "%"}, {"measurement": "viability at 72 h, 25 µM", "setting": "[23]", "value": 103, "unit": "%"}, {"measurement": "viability at 72 h, 250 µM", "setting": "[24]", "value": 100, "unit": "%"}, {"measurement": "Activity", "setting": "U-87 MG [25]", "value": "Active"}, {"measurement": "viability at 72 h, 100 µM", "setting": "[26]", "value": 98, "unit": "%"}, {"measurement": "Activity", "setting": "[27]", "value": "Non-Toxic"}, {"measurement": "viability at 72 h, 25 µM", "setting": "[28]", "value": 99, "unit": "%"}, {"measurement": "AUMCt", "setting": "[29]", "value": 6.3, "unit": "µg·h²/mL"}, {"measurement": "viability at 72 h, 500 µM", "setting": "[30]", "value": 84, "unit": "%"}, {"measurement": "viability at 72 h, 25 µM", "setting": "[31]", "value": 105, "unit": "%"}]}
